Measured values published in ChEMBL document CHEMBL3763019, “Discovery of benzenesulfonamide derivatives as potent PI3K/mTOR dual inhibitors with in vivo efficacies against hepatocellular carcinoma” (Bioorg Med Chem, 2016).
pIC50: −log10 of the molar value.

Tests used:
[1] = Antiproliferative activity against human SF295 cells incubated for 48 hrs by sulforhodamine B assay; assay type: functional; details: SF-295, 48 h
Procedure, shortened: (§1)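 Run externally by the US National Cancer Institute as part of its 60 human cancer cell line cytotoxicity screen (NCI-60).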

[2] = Half life in rat liver microsomes; assay type: ADME
[3] = Antiproliferative activity against human IGROV1 cells incubated for 48 hrs by sulforhodamine B assay; assay type: functional; details: IGROV-1, 48 h
[4] = Antiproliferative activity against human HCT116 cells incubated for 48 hrs by sulforhodamine B assay; assay type: functional; details: HCT-116, 48 h; procedure, shortened: as §1
[5] = target: Phosphatidylinositol 4,5-bisphosphate 3-kinase catalytic subunit gamma isoform (Homo sapiens, UniProt P48736); test: Inhibition of PI3K-gamma (unknown origin) after 40 mins by ADP-Glo luminescent kinase assay
Procedure, shortened: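 Final enzyme was PI3Kβ 4.8 nM and PI3Kγ 7.6 nM. ADP-Glo reagent stopped the reaction (40 min), then detection reagent was added (60 min) and luminescence read. Percent inhibition was derived from RLU.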

[6] = Antiproliferative activity against human Caki1 cells incubated for 48 hrs by sulforhodamine B assay; assay type: functional; details: CAKI-1, 48 h; procedure, shortened: as §1
[7] = Antiproliferative activity against human OVCAR5 cells incubated for 48 hrs by sulforhodamine B assay; assay type: functional; details: OVCAR-5, 48 h; procedure, shortened: as §1
[8] = tested on: 786-0; test: Antiproliferative activity against human 786-0 cells incubated for 48 hrs by sulforhodamine B assay; assay type: functional; details: 786-0, 48 h; procedure, shortened: as §1
[9] = Antiproliferative activity against human UO31 cells incubated for 48 hrs by sulforhodamine B assay; assay type: functional; details: UO-31, 48 h
[10] = tested on: HT-29; test: Antiproliferative activity against human HT-29 cells incubated for 48 hrs by sulforhodamine B assay; assay type: functional; details: HT-29, 48 h; procedure, shortened: as §1
[11] = tested on: ACHN; test: Antiproliferative activity against human ACHN cells incubated for 48 hrs by sulforhodamine B assay; assay type: functional; procedure, shortened: as §1
[12] = Cytotoxicity against human Bel7404 cells after 72 hrs by MTT assay; assay type: functional, cell-based; details: BEL-7404, 72 h
Procedure, shortened: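 Log-phase cells at 40,000–50,000 cells/mL in DMEM with 10% FBS and antibiotics were seeded and cultured overnight at 37 °C, 5% CO₂. Compounds were diluted in DMSO/PBS from 10^-4 to 10^-9 M and applied for 72 h. MTT (5 mg/mL stock) was then added for 4 h and absorbance read at 570 nm. IC50 came from nonlinear regression on triplicate wells, averaged.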

[13] = Antiproliferative activity against human OVCAR8 cells incubated for 48 hrs by sulforhodamine B assay; assay type: functional; details: OVCAR-8, 48 h; procedure, shortened: as §1
[14] = Antiproliferative activity against human SNB75 cells incubated for 48 hrs by sulforhodamine B assay; assay type: functional; details: SNB-75, 48 h; procedure, shortened: as §1
[15] = Antiproliferative activity against human NCI-ADR-RES cells incubated for 48 hrs by sulforhodamine B assay; assay type: functional; procedure, shortened: as §1
[16] = tested on: U-251; test: Antiproliferative activity against human U251 cells incubated for 48 hrs by sulforhodamine B assay; assay type: functional; details: U-251, 48 h
[17] = tested on: MCF7; test: Antiproliferative activity against human MCF7 cells incubated for 48 hrs by sulforhodamine B assay; assay type: functional; details: MCF7, 48 h; procedure, shortened: as §1
[18] = target: T1, Phosphatidylinositol 4,5-bisphosphate 3-kinase catalytic subunit delta isoform (Homo sapiens) (UniProt O00329); test: Inhibition of PI3K-delta (unknown origin) using PIP2 as substrate at 10 nM incubated for 1 hr by Kinase-Glo luminescent kinase assay
T1 sequence (whole entry): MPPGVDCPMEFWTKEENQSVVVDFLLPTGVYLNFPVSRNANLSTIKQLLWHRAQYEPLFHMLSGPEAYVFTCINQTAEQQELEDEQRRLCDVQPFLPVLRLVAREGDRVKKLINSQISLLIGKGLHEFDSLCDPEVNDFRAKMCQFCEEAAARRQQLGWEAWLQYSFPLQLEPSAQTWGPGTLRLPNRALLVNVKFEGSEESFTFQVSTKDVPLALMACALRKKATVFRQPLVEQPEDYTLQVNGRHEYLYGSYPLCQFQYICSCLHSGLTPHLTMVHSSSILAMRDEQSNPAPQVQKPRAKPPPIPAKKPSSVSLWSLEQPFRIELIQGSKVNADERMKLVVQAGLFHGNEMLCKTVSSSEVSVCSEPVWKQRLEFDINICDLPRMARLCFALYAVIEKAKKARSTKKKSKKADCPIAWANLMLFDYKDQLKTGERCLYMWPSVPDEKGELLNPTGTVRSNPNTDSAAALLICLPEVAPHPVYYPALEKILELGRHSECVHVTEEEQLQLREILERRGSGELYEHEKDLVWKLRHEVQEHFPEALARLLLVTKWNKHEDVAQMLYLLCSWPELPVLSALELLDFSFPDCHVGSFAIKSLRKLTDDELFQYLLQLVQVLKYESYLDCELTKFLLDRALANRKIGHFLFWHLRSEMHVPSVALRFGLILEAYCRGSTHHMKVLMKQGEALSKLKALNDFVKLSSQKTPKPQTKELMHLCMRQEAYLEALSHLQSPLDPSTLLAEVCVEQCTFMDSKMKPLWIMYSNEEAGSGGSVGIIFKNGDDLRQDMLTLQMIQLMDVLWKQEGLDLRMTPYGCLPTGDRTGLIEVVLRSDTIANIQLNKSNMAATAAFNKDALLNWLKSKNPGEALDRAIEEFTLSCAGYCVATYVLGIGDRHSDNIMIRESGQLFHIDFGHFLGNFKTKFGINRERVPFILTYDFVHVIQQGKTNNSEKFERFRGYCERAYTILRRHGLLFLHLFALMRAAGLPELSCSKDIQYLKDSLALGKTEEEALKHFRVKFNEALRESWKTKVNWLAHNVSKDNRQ
Procedure, shortened: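 Final PIP2 was 50 µM and ATP 25 µM; PI3Kδ was 1.65 nM. Reactions ran 1 h at room temperature, then Kinase-Glo was added for 15 min before reading luminescence. Percent inhibition was derived from RLU. Dose-response used ten 3-fold dilutions (top 100 or 500 nM) in duplicate.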

[19] = read-out: pLC50 (the source's name) (converted)

Phosphatidylinositol 4,5-bisphosphate 3-kinase catalytic subunit gamma isoform, sequence (P48736 whole entry, canonical isoform): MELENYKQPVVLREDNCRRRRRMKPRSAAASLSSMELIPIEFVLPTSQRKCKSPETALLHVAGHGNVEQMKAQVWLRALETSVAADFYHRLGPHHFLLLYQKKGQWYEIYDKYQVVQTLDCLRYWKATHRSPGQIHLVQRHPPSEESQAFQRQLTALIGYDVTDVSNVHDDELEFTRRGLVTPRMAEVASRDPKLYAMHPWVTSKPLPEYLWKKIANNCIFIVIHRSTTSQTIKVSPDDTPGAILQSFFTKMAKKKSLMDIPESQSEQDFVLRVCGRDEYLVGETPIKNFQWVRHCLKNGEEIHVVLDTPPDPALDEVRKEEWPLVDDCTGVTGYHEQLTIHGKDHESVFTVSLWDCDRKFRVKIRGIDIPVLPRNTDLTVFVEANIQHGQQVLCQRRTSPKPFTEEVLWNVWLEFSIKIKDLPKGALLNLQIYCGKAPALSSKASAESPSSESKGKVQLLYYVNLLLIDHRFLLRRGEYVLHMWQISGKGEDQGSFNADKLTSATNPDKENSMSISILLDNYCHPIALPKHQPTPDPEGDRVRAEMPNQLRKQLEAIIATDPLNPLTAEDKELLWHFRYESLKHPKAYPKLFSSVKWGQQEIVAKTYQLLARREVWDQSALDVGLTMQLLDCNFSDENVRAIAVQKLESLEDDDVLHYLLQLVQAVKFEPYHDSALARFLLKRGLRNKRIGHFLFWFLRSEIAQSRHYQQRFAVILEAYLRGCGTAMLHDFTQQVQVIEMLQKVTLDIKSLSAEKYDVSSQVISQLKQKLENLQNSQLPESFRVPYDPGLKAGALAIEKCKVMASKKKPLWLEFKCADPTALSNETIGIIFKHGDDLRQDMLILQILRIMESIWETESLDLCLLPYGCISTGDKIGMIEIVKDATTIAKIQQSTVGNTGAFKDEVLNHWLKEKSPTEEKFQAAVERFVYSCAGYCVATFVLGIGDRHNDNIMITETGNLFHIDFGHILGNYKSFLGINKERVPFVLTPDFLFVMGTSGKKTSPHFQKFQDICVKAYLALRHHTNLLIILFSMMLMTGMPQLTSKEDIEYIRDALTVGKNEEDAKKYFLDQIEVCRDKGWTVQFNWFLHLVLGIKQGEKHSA

COc1ncc(-c2ccc3nccc(C#CCN4CCN(S(C)(=O)=O)CC4)c3c2)cc1NS(=O)(=O)c1ccc(F)cc1F
GI50 [1]: 74.1 nM
CC50 [1, 19]: 29500 nM
TGI ([1]; read-out: pTGI (converted)): 1000 nM
half-life [2]: 29 min
GI50 [3]: < 10 nM
CC50 [3, 19]: > 100000 nM
GI50 [4]: 138 nM
CC50 [4, 19]: 5750 nM
TGI ([4]; read-out: pTGI (converted)): 1660 nM
pIC50 [5]: 8.57
GI50 [6]: 155 nM
CC50 [6, 19]: 40700 nM
TGI ([6]; read-out: pTGI (converted)): 13800 nM
GI50 [7]: 37.1 nM
CC50 [7, 19]: 60300 nM
TGI ([7]; read-out: pTGI (converted)): 16200 nM
GI50 [8]: 44.7 nM
CC50 [8, 19]: 49000 nM
TGI ([8]; read-out: pTGI (converted)): 1450 nM
GI50 [9]: 31.6 nM
CC50 [9, 19]: 39800 nM
TGI ([9]; read-out: pTGI (converted)): 11700 nM
GI50 [10]: 20.4 nM
CC50 [10, 19]: 35500 nM
TGI ([10]; read-out: pTGI (converted)): 1510 nM
GI50 [11]: 45.7 nM
CC50 [11, 19]: 34700 nM
TGI ([11]; read-out: pTGI (converted)): 6920 nM
pIC50 [12]: 7.70
GI50 [13]: 251 nM
CC50 [13, 19]: 67600 nM
TGI ([13]; read-out: pTGI (converted)): 10700 nM
GI50 [14]: 10.7 nM
CC50 [14, 19]: 28800 nM
TGI ([14]; read-out: pTGI (converted)): 151 nM
GI50 [15]: 355 nM
CC50 [15, 19]: 79400 nM
TGI ([15]; read-out: pTGI (converted)): 12000 nM
GI50 [16]: 178 nM
CC50 [16, 19]: 4680 nM
TGI ([16]; read-out: pTGI (converted)): 1510 nM
GI50 [17]: < 10 nM
CC50 [17, 19]: 49000 nM
TGI ([17]; read-out: pTGI (converted)): 1780 nM
inhibition [18]: 25.8%
